Screening data as filed in PubChem.
CASP6 VEID inh: caspase-6 (human) enzyme inhibition | P55212 | purified caspase-6, Z-VEID-R110 cleavage fluorescence | inhibition, % at 12.5 µM | hit rate 0.53% among 350,000;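 active = mean inhibition across replicates at least about 35%, with every replicate also reaching that limit, limit read from the data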;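 also: 0% = median of neutral control wells and 100% = no fluorescence left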
Target sequence (P55212 24-179 limits assumed): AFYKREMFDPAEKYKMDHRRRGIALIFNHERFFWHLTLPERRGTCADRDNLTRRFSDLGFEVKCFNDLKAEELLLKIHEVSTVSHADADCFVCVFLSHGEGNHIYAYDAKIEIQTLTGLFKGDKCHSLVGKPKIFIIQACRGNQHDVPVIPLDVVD
Target sequence (P55212 194-293 limits assumed): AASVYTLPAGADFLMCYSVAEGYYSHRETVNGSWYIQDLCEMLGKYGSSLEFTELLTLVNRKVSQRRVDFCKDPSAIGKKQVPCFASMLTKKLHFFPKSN
S100A4 MyoIIA: inhibitors of human S100A4 binding to myosin IIA peptide; P26447; S100A4/TAMRA-MyoIIA peptide fluorescence polarization; hit rate 0.14% among 360,000; inhibition, % at 10.7 µM;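 active = mean inhibition of at least 70% across replicates, with every replicate also reaching that level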
Target sequence (P26447 whole entry, looked up): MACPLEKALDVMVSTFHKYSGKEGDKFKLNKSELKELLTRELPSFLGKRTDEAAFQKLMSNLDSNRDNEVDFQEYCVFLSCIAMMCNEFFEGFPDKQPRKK
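Test system – S100A4 monomer (human) · Compound – single-point compound testing · Schedule – 5 min incubation before reading · Probe or stimulus – TAMRA-labelled myosin IIA heavy-chain peptide probe, 5 nM · Benchmarks – neutral control DMSO, positive control TFP · Medium – Calcium-containing HEPES buffer, pH 7.2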
rRNA inh HTS: inhibitors of bacterial rRNA selective over humanized ribosomes | hit rate 1.6% among 350,000 | E. coli WT GFP vs humanized-ribosome RFP mutants, fluorescence, 24 h; active compounds read low; DMSO median 0, no signal -100 | AID 720706 | GFP signal change (wild-type ribosome), % (no concentration beside the values);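 active = significant combined selectivity score with lowered wild-type GFP, culture density cut under 30%, mutant RFP and density less affected; inactive = any of these conditions unmet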
ARNT-TACC3 inh: ARNT/TACC3 interaction disruption; Q9Y6A5; AlphaScreen His-ARNT PAS-B/GST-TACC3 binding, luminescence; TACC3 fragment carries E629A point mutation; inhibition, % at 9.99 µM; hit rate 0.66% among 390,000; AID 623870;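 active = mean inhibition of replicates at least 50% and at least half of replicates each reaching 50%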;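 also: 0% = complete ARNT plus TACC3 wells and 100% = ARNT alone without TACC3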
ERAP1 inh: ERAP1 (human) enzyme inhibition. Q9NZ08. recombinant ERAP1, Leu-AMC fluorescence, 60 min. inhibition, % at 10.7 µM. hit rate 0.15% among 340,000. AID 652197;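 active = mean replicate inhibition of at least 30%, or all replicates individually reaching that 30% level; inactive = mean below 30% and not every replicate reaching it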;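 also: 0% = neutral control wells and 100% = L-leucinethiol positive control wells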
PGC1a acetyl inh: modulators of PGC1a acetylation | hit rate 0.17% among 350,000 | U2OS PGC1a acetylation, AlphaScreen anti-acetyl-lysine; with virally co-expressed GCN5 acetyltransferase | inhibition, % at 15.6 µM;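 active = every replicate shows inhibition of at least 40%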;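 also: 0% = neutral control wells and 100% = positive control wells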
Active calls of the source: *. This is a sample that favours compounds with a hit; in the whole collection about 2.4% have one here.

CCOC(=O)c1c(C)n(CC(O)CN2CCOCC2)c2cc(Br)c(OC)cc12 (configuration not stated) was read as CASP6 VEID inh 7, S100A4 MyoIIA 2, rRNA inh HTS -42*, ARNT-TACC3 inh -1, ERAP1 inh -3 and PGC1a acetyl inh -46.
For O=C(O)[C@H]1[C@H](CO)[C@H]2Cn3c(ccc(-c4ccncc4)c3=O)[C@@H]1N2C(=O)C1CCCCC1 the results were CASP6 VEID inh -6, S100A4 MyoIIA 99*, rRNA inh HTS 0, ARNT-TACC3 inh 10 and ERAP1 inh 3.
Screening C[C@H]1[C@@H](OS(=O)(=O)O)C[C@@H]2C[C@H]([C@@H](O)c3cc(=O)[nH]c(=O)[nH]3)NC3=NC[C@H]1N32 returned PGC1a acetyl inh 94*.
For CN1/C(=C\C=C2C(=O)NC(=O)NC2=O)C(C)(C)c2ccccc21 the results were CASP6 VEID inh -8, S100A4 MyoIIA 45, rRNA inh HTS 21, ARNT-TACC3 inh -1, ERAP1 inh -1 and PGC1a acetyl inh 17.
`CCCCn1c(O)c(/C=N/NC(=O)c2ccncc2)c(=O)[nH]c1=S` gave CASP6 VEID inh 2, S100A4 MyoIIA -77, rRNA inh HTS 13, ARNT-TACC3 inh 60*, ERAP1 inh 15 and PGC1a acetyl inh -3.
For O=C(Cc1ccccc1)N1CC2(C1)[C@H](c1ccccc1)[C@@H](CO)N2Cc1cccc(F)c1 the results were CASP6 VEID inh -1, S100A4 MyoIIA 1, rRNA inh HTS -5, ERAP1 inh -1 and PGC1a acetyl inh -13.
Screening COC(=O)[C@H]1[C@H](CO)[C@H]2Cn3c(ccc(-c4ccc(F)cc4)c3=O)[C@@H]1N2Cc1ccccc1 returned CASP6 VEID inh 1, S100A4 MyoIIA 15, rRNA inh HTS -5, ARNT-TACC3 inh 0 and ERAP1 inh 5.
`O=C(C(=C1N(Cc2ccc(Cl)nc2)CCN1Cc1ccc(Cl)nc1)[N+](=O)[O-])C(Cl)Cl` gave CASP6 VEID inh 36*, S100A4 MyoIIA -6, rRNA inh HTS 9, ARNT-TACC3 inh -5, ERAP1 inh 3 and PGC1a acetyl inh -2.
For CN(C)c1ccc(/C=C2\C(=O)NC(=O)N(Cc3ccc(F)cc3)C2=O)cc1 the results were CASP6 VEID inh 1, S100A4 MyoIIA -31, rRNA inh HTS 11, ARNT-TACC3 inh -3, ERAP1 inh 3 and PGC1a acetyl inh 2.
C/C(=N\NC(=O)c1ccccc1Cl)c1c(O)n(C2CCCCC2)c(=O)[nH]c1=O was read as CASP6 VEID inh 3, S100A4 MyoIIA 0, rRNA inh HTS -32*, ARNT-TACC3 inh -3, ERAP1 inh 3 and PGC1a acetyl inh -10.
COCCn1c(O)c(/C=N/NC(=O)CSC(=S)N2CCCC2)c(=O)[nH]c1=S was read as CASP6 VEID inh 0, S100A4 MyoIIA -1, rRNA inh HTS 20, ARNT-TACC3 inh 61* and ERAP1 inh -1.
For O=C(Cc1ccccc1)N1C[C@@H]2[C@H](c3ccccc31)[C@@H](CO)N2Cc1ccccc1 the results were CASP6 VEID inh 2, S100A4 MyoIIA 3, rRNA inh HTS -6, ARNT-TACC3 inh 4, ERAP1 inh -2 and PGC1a acetyl inh -7.
For C=CCn1c(O)c(C(C)=NCCCn2ccnc2)c(=O)[nH]c1=O the results were CASP6 VEID inh -6, S100A4 MyoIIA -1, rRNA inh HTS 2, ARNT-TACC3 inh 84* and ERAP1 inh -2.
Screening O=P(Nc1cccnc1)(Oc1ccccc1Cl)Oc1ccccc1Cl returned CASP6 VEID inh 1, S100A4 MyoIIA 6, rRNA inh HTS -33*, ARNT-TACC3 inh 0 and ERAP1 inh 5.
CC=Cc1ccc2n(c1=O)C[C@@H]1[C@@H](CO)[C@H](C(=O)O)[C@H]2N1S(=O)(=O)c1ccccc1C (mixture of isomers) was read as CASP6 VEID inh -1, S100A4 MyoIIA 4, rRNA inh HTS -1, ARNT-TACC3 inh 1 and ERAP1 inh 0.
For CC1CC(C)(O)CC(C(O)CC2CC(=O)NC(=O)C2)C1=O (configuration not stated) the results were CASP6 VEID inh -2, S100A4 MyoIIA 10, rRNA inh HTS 19, ARNT-TACC3 inh -3, ERAP1 inh 2 and PGC1a acetyl inh 77*.
`CCC1CO/C(=C(\C(Cl)=C(Cl)Cl)[N+](=O)[O-])N1Cc1ccc(Cl)nc1` (configuration not stated) gave CASP6 VEID inh 3, S100A4 MyoIIA 2, rRNA inh HTS 4, ARNT-TACC3 inh 2, ERAP1 inh -1 and PGC1a acetyl inh -4.
`C[N+]1(C)CCC(OC(=O)C(c2ccccc2)c2ccccc2)CC1` gave CASP6 VEID inh -2, S100A4 MyoIIA -4, ARNT-TACC3 inh -4, ERAP1 inh 92* and PGC1a acetyl inh -8.
Screening Cn1c(=O)c2c(nc(N/N=C/c3c(O)n(C4CCCCC4)c(=S)[nH]c3=O)n2C)n(C)c1=O returned CASP6 VEID inh 4, S100A4 MyoIIA 1, rRNA inh HTS -4, ARNT-TACC3 inh 52* and PGC1a acetyl inh 1.
For O=c1[nH]c2ccccc2n1C1CCN(C(CCc2ccccc2)c2nnnn2Cc2ccccc2)CC1 (configuration not stated) the results were CASP6 VEID inh 0, S100A4 MyoIIA 5, rRNA inh HTS 7, ERAP1 inh 1 and PGC1a acetyl inh 103*.
O=C(O)[C@@H]1[C@@H](CO)[C@@H]2Cn3c(ccc(-c4cncnc4)c3=O)[C@H]1N2C(=O)NC1CCCC1 was read as CASP6 VEID inh 0, S100A4 MyoIIA 10, rRNA inh HTS 3, ARNT-TACC3 inh -8 and ERAP1 inh 1.
`COC(=O)[C@@H]1[C@@H](CO)[C@@H]2Cn3c(ccc(-c4ccc(F)cc4)c3=O)[C@H]1N2Cc1ccccc1` gave CASP6 VEID inh -1, S100A4 MyoIIA 9, rRNA inh HTS -1, ARNT-TACC3 inh -7 and ERAP1 inh 6.
`O=C(N/N=C/c1c(O)n(-c2ccccc2)c(=O)[nH]c1=O)c1ccncc1` gave ARNT-TACC3 inh 71* and PGC1a acetyl inh 4.
`Cc1cccc(-n2c(O)c(/C=N/NC(=O)c3ccncc3)c(=O)[nH]c2=O)c1` gave CASP6 VEID inh 7, S100A4 MyoIIA -3, rRNA inh HTS 24, ERAP1 inh 3 and PGC1a acetyl inh -2.
NC(N)=N/N=C/c1ccc(N(c2ccccc2)c2ccccc2)cc1 was read as CASP6 VEID inh 63*, S100A4 MyoIIA 3, rRNA inh HTS -58, ARNT-TACC3 inh -78 and ERAP1 inh -33.
For O=C(Cc1ccccn1)N1CCCCN2[C@H](CO)[C@H](c3ccc(-c4ccccc4)cc3)[C@@H]2C1 the results were CASP6 VEID inh -2, S100A4 MyoIIA 9, rRNA inh HTS -3, ARNT-TACC3 inh -1, ERAP1 inh 1 and PGC1a acetyl inh -7.
CC1[C@H]2Cc3ccc(O)cc3[C@]1(C)CCN2C (some centres not stated) was read as CASP6 VEID inh -2, S100A4 MyoIIA -29, rRNA inh HTS 8, ARNT-TACC3 inh -3, ERAP1 inh -4 and PGC1a acetyl inh -16.
